From ChEMBL document CHEMBL1156750 (Bioorg Med Chem Lett, 2009)
pIC50, pKi: −log10 of the molar value. Values joined by “and” are separate entries in the source; they are usually repeats but may differ in a detail not shown here. Identical values can stand only once.

Columns and labels:
Prothrombin = Prothrombin (Homo sapiens, UniProt P00734); experiment: Inhibition of human Thrombin
[1] = Total clearance in dog at 2 mg/kg, iv; assay type: ADME, organism-based, Canis lupus familiaris; parameters: dose 2 mg/kg, route intravenous; conditions: in vivo
In short: (§1)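 Pharmacokinetics in fasted rat, dog and monkey, n = 3 per species. The compound was dosed at 10 mg/mL in PEG400/water (1:1, v/v). Doses were 10 mg/kg iv and po in rat, 2 mg/kg iv and po in dog, and 10 mg/kg iv and po in monkey. Clearance, Vdss, MRT and Tmax were derived from plasma profiles; oral bioavailability came from the po and iv data.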

[2] = Total clearance in monkey at 10 mg/kg, iv; assay type: ADME, organism-based, Macaca mulatta; parameters: dose 10 mg/kg, route intravenous; conditions: rhesus monkey, in vivo; in short: as §1
Cytochrome P450 1A2 = Cytochrome P450 1A2 (Homo sapiens, UniProt P05177); experiment: Inhibition of CYP1A2; assay type: ADME
[3] = biological target: Vitamin K-dependent protein C (Homo sapiens, UniProt P04070); experiment: Inhibition of human Activated protein C
[4] = Plasma protein binding in Sprague-Dawley rat plasma at 30 mg/kg, id; assay type: ADME, organism-based; parameters: dose 30 mg/kg, route intraduodenal; conditions: read-out: PPB (converted)
[5] = Cmax in dog at 2 mg/kg, po; assay type: ADME, organism-based, Canis lupus familiaris; parameters: dose 2 mg/kg, route oral; conditions: in vivo
In short: (§2)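 Fasted animals, n = 3 per species (rat, dog, monkey). Compound was dosed iv or po in a vehicle of 10 mg/mL in PEG400/water (1:1, v/v). Parameters reported were CLtotal, Vdss, t1/2, MRT, Cmax, Tmax and oral bioavailability.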

[6] = Cmax in monkey at 10 mg/kg, po; assay type: ADME, organism-based, Macaca mulatta; parameters: dose 10 mg/kg, route oral; conditions: rhesus monkey, in vivo; in short: as §2
[7] = biological target: T1, Voltage-gated L-type calcium channel (Rattus norvegicus, UniProt P22002+Q02485+P27732); experiment: Inhibition of rat L type calcium channel at verapamil site at 10 uM
Cytochrome P450 2C9 [8] = biological target: T2, Cytochrome P450 2C9 (Homo sapiens, UniProt P11712); experiment: Inhibition of CYP2C9; assay type: ADME
[9] = Total clearance in rat at 10 mg/kg, iv; assay type: ADME, organism-based; parameters: dose 10 mg/kg, route intravenous; conditions: in vivo; in short: as §1
[10] = Volume of distribution in steady state in dog at 2 mg/kg, iv; assay type: ADME, organism-based, Canis lupus familiaris; parameters: dose 2 mg/kg, route intravenous; conditions: in vivo, read-out: Vdss; in short: as §1
Cytochrome P450 3A4 [11] = biological target: T3, Cytochrome P450 3A4 (Homo sapiens, UniProt P08684); experiment: Inhibition of CYP3A4 by HHA assay; assay type: ADME
[12] = […] residence time in monkey at 10 mg/kg, iv; assay type: ADME, organism-based, Macaca mulatta; parameters: dose 10 mg/kg, route intravenous; conditions: rhesus monkey, in vivo; in short: as §1
Plasminogen = Plasminogen (Homo sapiens, UniProt P00747); experiment: Inhibition of human plasmin
[13] = Oral bioavailability in dog at 2 mg/kg; assay type: ADME, organism-based, Canis lupus familiaris; conditions: in vivo; in short: as §1
Cytochrome P450 2C19 [14] = biological target: T4, Cytochrome P450 2C19 (Homo sapiens, UniProt P33261); experiment: Inhibition of CYP2C19 by HHA assay; assay type: ADME
[15] = biological target: Amine oxidase [flavin-containing] B (Rattus norvegicus, UniProt P19643); experiment: Inhibition of rat MAO-B at 10 uM
[16] = Oral bioavailability in rat at 10 mg/kg; assay type: ADME, organism-based; conditions: in vivo; in short: as §1
Cytochrome P450 2C19 [17] = biological target: T4, Cytochrome P450 2C19; experiment: Inhibition of CYP2C19; assay type: ADME
[18] = biological target: Voltage-gated inwardly rectifying potassium channel KCNH2 (Homo sapiens, UniProt Q12809); experiment: Inhibition of human ERG
[19] = Half life in monkey at 10 mg/kg, iv; assay type: ADME, organism-based, Macaca mulatta; parameters: dose 10 mg/kg, route intravenous; conditions: rhesus monkey, in vivo; in short: as §2
Cytochrome P450 2C9 [20] = biological target: T2, Cytochrome P450 2C9; experiment: Inhibition of CYP2C9 by HHA assay; assay type: ADME
[21] = […] residence time in dog at 2 mg/kg, iv; assay type: ADME, organism-based, Canis lupus familiaris; parameters: dose 2 mg/kg, route intravenous; conditions: in vivo; in short: as §1
[22] = Volume of distribution in steady state in rat at 10 mg/kg, iv; assay type: ADME, organism-based; parameters: dose 10 mg/kg, route intravenous; conditions: in vivo, read-out: Vdss; in short: as §1
[23] = biological target: T1, Voltage-gated L-type calcium channel; experiment: Inhibition of rat L type calcium channel at DHP site at 10 uM
Cytochrome P450 3A4 [24] = biological target: T3, Cytochrome P450 3A4; experiment: Inhibition of CYP3A4 using BFC as a substrate; assay type: ADME
[25] = Tmax in dog at 2 mg/kg, po; assay type: ADME, organism-based, Canis lupus familiaris; parameters: dose 2 mg/kg, route oral; conditions: in vivo; in short: as §1
Cytochrome P450 3A4 [26] = biological target: T3, Cytochrome P450 3A4; experiment: Inhibition of CYP3A4 using BZR as substrate; assay type: ADME
[27] = Tmax in rat at 10 mg/kg, po; assay type: ADME, organism-based; parameters: dose 10 mg/kg, route oral; conditions: in vivo; in short: as §1
[28] = Volume of distribution in steady state in monkey at 10 mg/kg, iv; assay type: ADME, organism-based, Macaca mulatta; parameters: dose 10 mg/kg, route intravenous; conditions: rhesus monkey, in vivo, read-out: Vdss; in short: as §1
Cytochrome P450 2D6 [29] = biological target: T5, Cytochrome P450 2D6 (Homo sapiens, UniProt P10635); experiment: Inhibition of CYP2D6; assay type: ADME
[30] = Tmax in monkey at 10 mg/kg, po; assay type: ADME, organism-based, Macaca mulatta; parameters: dose 10 mg/kg, route oral; conditions: rhesus monkey, in vivo; in short: as §1
[31] = Half life in rat at 10 mg/kg, iv; assay type: ADME, organism-based; parameters: dose 10 mg/kg, route intravenous; conditions: in vivo; in short: as §2
Cytochrome P450 2D6 [32] = biological target: T5, Cytochrome P450 2D6; experiment: Inhibition of CYP2D6 by HHA assay; assay type: ADME
[33] = biological target: Tissue-type plasminogen activator (Homo sapiens, UniProt P00750); experiment: Inhibition of human t-PA
[34] = Half life in dog at 2 mg/kg, iv; assay type: ADME, organism-based, Canis lupus familiaris; parameters: dose 2 mg/kg, route intravenous; conditions: in vivo; in short: as §2
[35] = Oral bioavailability in monkey at 10 mg/kg; assay type: ADME, organism-based, Macaca mulatta; conditions: rhesus monkey, in vivo; in short: as §1
[36] = biological target: Amine oxidase [flavin-containing] A (Rattus norvegicus, UniProt P21396); experiment: Inhibition of rat MAO-A at 10 uM
[37] = biological target: Nuclear receptor subfamily 1 group I member 2 (Homo sapiens, UniProt O75469); experiment: Inhibition of PXR
[38] = biological target: Urokinase-type plasminogen activator (Homo sapiens, UniProt P00749); experiment: Inhibition of human u-PA
[39] = Cmax in rat at 10 mg/kg, po; assay type: ADME, organism-based; parameters: dose 10 mg/kg, route oral; conditions: in vivo; in short: as §2
[40] = […] residence time in rat at 10 mg/kg, iv; assay type: ADME, organism-based; parameters: dose 10 mg/kg, route intravenous; conditions: in vivo; in short: as §1

T2 sequence (P11712 whole entry): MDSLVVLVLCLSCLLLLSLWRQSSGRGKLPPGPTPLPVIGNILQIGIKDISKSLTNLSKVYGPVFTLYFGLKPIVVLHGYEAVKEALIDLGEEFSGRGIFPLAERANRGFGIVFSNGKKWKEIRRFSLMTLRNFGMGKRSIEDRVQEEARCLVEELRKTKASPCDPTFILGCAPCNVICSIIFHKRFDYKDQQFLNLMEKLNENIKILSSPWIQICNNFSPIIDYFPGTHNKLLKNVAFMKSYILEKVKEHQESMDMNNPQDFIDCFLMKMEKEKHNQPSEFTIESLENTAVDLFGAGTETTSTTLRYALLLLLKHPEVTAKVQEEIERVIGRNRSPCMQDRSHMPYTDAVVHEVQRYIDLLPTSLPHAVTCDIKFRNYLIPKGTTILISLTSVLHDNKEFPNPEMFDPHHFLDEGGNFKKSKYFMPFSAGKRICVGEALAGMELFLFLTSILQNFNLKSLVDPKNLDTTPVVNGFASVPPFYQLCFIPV
T4 sequence (P33261 whole entry): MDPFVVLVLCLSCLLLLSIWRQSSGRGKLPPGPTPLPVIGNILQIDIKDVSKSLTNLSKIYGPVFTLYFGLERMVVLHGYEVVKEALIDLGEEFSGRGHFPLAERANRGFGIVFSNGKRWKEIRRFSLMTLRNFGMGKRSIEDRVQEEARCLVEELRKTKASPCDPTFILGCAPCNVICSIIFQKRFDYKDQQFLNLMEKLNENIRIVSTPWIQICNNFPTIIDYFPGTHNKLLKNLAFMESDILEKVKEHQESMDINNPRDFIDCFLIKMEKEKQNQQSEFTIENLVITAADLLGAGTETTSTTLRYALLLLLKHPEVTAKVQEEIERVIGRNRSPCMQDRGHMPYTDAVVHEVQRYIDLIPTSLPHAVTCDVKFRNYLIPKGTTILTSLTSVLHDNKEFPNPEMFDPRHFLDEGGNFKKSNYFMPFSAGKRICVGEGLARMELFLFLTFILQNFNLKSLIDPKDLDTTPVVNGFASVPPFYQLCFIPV
T3 sequence (P08684 whole entry): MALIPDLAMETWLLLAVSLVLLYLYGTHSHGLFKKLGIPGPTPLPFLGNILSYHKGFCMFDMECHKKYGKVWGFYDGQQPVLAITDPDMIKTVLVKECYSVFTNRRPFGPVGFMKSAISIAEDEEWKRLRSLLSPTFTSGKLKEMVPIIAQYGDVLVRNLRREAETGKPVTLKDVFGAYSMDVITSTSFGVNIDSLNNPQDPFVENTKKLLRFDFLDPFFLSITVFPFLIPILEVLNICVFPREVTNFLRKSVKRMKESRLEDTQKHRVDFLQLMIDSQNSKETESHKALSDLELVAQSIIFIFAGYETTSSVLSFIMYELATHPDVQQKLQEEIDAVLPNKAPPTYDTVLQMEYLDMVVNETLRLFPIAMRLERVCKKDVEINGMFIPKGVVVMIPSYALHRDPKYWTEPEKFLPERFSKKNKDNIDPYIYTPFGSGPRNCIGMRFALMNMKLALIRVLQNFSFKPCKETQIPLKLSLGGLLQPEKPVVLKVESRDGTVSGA
T5 sequence (P10635 whole entry): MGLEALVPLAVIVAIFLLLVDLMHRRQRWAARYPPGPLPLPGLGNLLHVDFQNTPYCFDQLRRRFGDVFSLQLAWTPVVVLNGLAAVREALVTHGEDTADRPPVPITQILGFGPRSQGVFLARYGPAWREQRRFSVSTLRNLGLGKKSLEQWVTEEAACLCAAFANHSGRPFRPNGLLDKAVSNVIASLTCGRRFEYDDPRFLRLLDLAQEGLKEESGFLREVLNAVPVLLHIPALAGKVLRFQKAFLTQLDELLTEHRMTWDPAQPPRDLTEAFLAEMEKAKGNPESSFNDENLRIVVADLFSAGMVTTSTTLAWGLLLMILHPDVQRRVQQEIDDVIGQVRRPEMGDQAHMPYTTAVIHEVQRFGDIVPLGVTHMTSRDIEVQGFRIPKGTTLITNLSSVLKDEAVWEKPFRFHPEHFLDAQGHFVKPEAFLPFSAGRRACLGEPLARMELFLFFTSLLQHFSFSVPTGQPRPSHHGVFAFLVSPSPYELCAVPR
Vitamin K-dependent protein C, sequence (P04070 43-197 limits assumed): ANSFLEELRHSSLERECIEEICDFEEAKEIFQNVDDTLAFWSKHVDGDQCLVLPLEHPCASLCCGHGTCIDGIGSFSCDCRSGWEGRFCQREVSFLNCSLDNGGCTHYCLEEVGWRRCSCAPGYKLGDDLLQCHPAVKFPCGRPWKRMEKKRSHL
Vitamin K-dependent protein C, sequence (P04070 212-461 limits assumed): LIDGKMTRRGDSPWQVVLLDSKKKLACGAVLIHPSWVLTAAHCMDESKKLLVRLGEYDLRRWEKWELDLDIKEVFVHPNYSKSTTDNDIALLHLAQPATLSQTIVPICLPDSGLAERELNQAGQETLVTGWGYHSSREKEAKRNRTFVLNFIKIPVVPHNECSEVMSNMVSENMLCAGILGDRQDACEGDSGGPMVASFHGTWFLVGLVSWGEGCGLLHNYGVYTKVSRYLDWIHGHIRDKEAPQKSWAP
Tissue-type plasminogen activator, sequence (P00750 whole entry): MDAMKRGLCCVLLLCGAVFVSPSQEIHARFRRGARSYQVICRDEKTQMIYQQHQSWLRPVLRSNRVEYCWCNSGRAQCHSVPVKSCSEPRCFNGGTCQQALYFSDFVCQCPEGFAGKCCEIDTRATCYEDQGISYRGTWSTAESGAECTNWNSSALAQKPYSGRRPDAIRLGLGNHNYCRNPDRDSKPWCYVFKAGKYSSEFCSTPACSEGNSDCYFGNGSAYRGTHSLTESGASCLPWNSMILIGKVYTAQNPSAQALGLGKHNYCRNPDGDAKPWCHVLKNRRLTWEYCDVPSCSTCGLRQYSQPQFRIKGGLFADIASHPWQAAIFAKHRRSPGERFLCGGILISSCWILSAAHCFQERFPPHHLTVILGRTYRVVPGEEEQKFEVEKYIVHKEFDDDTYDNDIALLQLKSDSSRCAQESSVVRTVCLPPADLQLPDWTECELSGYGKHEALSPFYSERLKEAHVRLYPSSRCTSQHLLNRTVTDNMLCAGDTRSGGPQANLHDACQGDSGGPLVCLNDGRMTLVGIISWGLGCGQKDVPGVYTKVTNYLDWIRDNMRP
Cytochrome P450 1A2, sequence (P05177 whole entry): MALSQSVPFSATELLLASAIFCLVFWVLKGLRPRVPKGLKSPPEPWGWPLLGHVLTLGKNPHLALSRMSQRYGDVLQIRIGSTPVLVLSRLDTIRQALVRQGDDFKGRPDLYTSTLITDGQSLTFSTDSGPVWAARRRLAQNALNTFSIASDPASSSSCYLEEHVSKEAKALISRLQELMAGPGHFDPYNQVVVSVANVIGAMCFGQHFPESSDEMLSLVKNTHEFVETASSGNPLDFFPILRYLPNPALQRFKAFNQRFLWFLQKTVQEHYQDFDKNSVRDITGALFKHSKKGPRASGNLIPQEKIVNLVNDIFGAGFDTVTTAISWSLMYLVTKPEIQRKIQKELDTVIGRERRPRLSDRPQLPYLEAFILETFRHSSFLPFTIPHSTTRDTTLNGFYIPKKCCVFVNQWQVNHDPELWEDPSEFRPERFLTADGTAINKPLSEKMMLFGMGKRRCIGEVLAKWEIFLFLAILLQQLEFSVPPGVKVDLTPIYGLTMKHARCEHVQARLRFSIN
Voltage-gated inwardly rectifying potassium channel KCNH2, sequence (Q12809 whole entry): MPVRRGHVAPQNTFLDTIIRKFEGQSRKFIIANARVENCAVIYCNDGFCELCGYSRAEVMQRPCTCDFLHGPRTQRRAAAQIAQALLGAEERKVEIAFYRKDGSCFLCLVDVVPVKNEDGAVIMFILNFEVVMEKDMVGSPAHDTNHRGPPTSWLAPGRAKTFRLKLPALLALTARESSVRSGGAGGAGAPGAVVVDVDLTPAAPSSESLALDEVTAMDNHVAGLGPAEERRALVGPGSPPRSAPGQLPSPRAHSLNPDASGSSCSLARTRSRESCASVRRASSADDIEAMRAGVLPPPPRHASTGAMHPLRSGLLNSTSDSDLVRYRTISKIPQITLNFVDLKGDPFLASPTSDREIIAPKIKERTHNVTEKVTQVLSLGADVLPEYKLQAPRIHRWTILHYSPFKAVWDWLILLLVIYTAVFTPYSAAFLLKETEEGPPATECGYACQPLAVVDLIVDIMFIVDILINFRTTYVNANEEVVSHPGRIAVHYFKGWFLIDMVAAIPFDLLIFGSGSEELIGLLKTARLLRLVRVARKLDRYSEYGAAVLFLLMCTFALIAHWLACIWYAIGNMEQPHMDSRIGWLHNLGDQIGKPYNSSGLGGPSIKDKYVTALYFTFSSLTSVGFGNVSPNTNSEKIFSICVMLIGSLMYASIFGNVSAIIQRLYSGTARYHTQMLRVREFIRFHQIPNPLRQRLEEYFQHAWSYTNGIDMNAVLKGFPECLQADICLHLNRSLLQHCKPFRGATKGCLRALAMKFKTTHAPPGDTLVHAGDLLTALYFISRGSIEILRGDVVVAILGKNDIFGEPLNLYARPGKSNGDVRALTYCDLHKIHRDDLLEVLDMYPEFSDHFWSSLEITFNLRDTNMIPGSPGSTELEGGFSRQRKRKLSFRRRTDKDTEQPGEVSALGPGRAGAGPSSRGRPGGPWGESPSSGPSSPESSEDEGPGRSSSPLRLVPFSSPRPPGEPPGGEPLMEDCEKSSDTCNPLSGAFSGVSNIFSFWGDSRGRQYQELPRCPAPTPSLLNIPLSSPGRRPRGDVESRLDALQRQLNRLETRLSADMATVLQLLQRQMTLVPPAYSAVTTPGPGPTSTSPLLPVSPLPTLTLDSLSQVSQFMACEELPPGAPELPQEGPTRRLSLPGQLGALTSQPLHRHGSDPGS

pKi (Prothrombin): 5.64
clearance [1]: 1.9 mL/min/kg
clearance [2]: 11 mL/min/kg
pIC50 (Cytochrome P450 1A2): < 4.40
pKi [3]: < 4.74
fraction unbound [4]: 0.28
Cmax [5]: 2800 ng/mL
Cmax [6]: 2100 ng/mL
Activity [7]: Not Active
pIC50 (Cytochrome P450 2C9 [8]): 4.37 and < 4.40
clearance [9]: 27 mL/min/kg
Vd [10]: 0.96 L/kg
pIC50 (Cytochrome P450 3A4 [11]): < 3.70
MRT [12]: 4 h
pKi (Plasminogen): < 4.80
bioavailability [13]: 77%
pIC50 (Cytochrome P450 2C19 [14]): < 3.70
Activity [15]: Not Active
bioavailability [16]: 55%
pIC50 (Cytochrome P450 2C19 [17]): 4.29 and 4.40
half-life [19]: 840 min
pIC50 (Cytochrome P450 2C9 [20]): < 3.70
MRT [21]: 9 h
Vd [22]: 3.3 L/kg
Activity [23]: Not Active
pIC50 (Cytochrome P450 3A4 [24]): 4.41
Tmax [25]: 1.3 h
pIC50 (Cytochrome P450 3A4 [26]): < 4.40
Tmax [27]: 36 min
Vd [28]: 2.3 L/kg
pIC50 (Cytochrome P450 2D6 [29]): < 4.40
Tmax [30]: 1.8 h
half-life [31]: 96 min
pIC50 (Cytochrome P450 2D6 [32]): < 3.70
pKi [33]: 6.18
half-life [34]: 516 min
bioavailability [35]: 28%
Activity [36]: Not Active
Activity [37]: Not Active
pKi [38]: < 5.11
Cmax [39]: 2200 ng/mL
MRT [40]: 2 h
SMILES: Cc1cc2cc(N=C(NC(=O)c3ccc(C(=O)N(C)C)nc3)N[C@H]3CCCCN(CC(=O)N4CCCC4)C3=O)ccc2o1
Activity [18]: Not Active
